Measured values: ChEMBL document CHEMBL5724801, “EUbOPEN Chemogenomics Library - Multiplex” (2024)
Several values for one entry are separate records, joined by “and”; a condition that tells them apart may be missing. Identical values can stand only once.

System: Fibroblast
Assay: Multiplex assay against human fibroblast
Format: toxicity, cell-based
Outline: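 Values for tubulin, mitochondrial-mass and membrane-permeability phenotypes are per cents of cells with healthy nuclei. These cells were identified by CellPathfinder machine-learning gating of live cells that had been stained at seeding with Hoechst33342, BioTracker Green Microtubule Cytoskeleton Dye, MitoTracker Red and Annexin V Alexa Fluor 680 and imaged on a CQ1 microscope at 37°C and 5% CO2 after compound addition. The gating first set Hoechst high-intensity objects apart from normal cells, then split normal cells into healthy, pyknosed or fragmented nuclei, and pyknosed cells into mitotic or apoptotic.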

[1] = 12 h, 1 µM, compound concentration 1 uM
[2] = 12 h, 10 µM, compound concentration 10 uM
[3] = 24 h, 1 µM, compound concentration 1 uM
[4] = 24 h, 10 µM, compound concentration 10 uM
[5] = 48 h, 1 µM, compound concentration 1 uM
[6] = 48 h, 10 µM, compound concentration 10 uM

CCOC(=O)c1c(/C(C#N)=C\N)c2ccc(Cl)c(Cl)c2n1C
Population Fragmented Nuclei (%) [1]: 11.86% and 4.52% | Population Healthy Nuclei (%) [1]: 64.41% and 76.92% | Population Hoechst High Intensity Objects (%) [1]: 0% | Population Membrane Permeable-Phenotype (%) [1]: 0% and 2.94% | Population Mitochondria Different-Phenotype (%) [1]: 11.84% and 14.71% | Population Mitotic Cells (%) [1]: 96.43% and 85.37% | Population Normal (%) [1]: 100% | Population Pyknosed Nuclei (%) [1]: 23.73% and 18.55% | Population Tubulin-Different-Phenotype (%) [1]: 10.53% and 18.82% | Total Cell Count [1]: 118 and 221 | Population Apoptotic (%) [2]: 24.32% and 12.77% | Population Fragmented Nuclei (%) [2]: 10.92% and 3.83% | Population Healthy Nuclei (%) [2]: 67.82% and 76.17% | Population Hoechst High Intensity Objects (%) [2]: 0% | Population Membrane Permeable-Phenotype (%) [2]: 4.24% and 1.12% | Population Mitochondria Different-Phenotype (%) [2]: 3.39% and 7.82% | Population Mitotic Cells (%) [2]: 75.68% and 87.23% | Population Normal (%) [2]: 100% | Population Pyknosed Nuclei (%) [2]: 21.26% and 20% | Population Tubulin-Different-Phenotype (%) [2]: 15.25% and 16.2% | Total Cell Count [2]: 174 and 235 | Population Apoptotic (%) [3]: 0% and 20.83% | Population Fragmented Nuclei (%) [3]: 7.25% and 3.83% | Population Healthy Nuclei (%) [3]: 72.46% and 85.96% | Population Hoechst High Intensity Objects (%) [3]: 0% | Population Membrane Permeable-Phenotype (%) [3]: 4% and 1.98% | Population Mitochondria Different-Phenotype (%) [3]: 3% and 6.93% | Population Mitotic Cells (%) [3]: 100% and 79.17% | Population Normal (%) [3]: 100% | Population Pyknosed Nuclei (%) [3]: 20.29% and 10.21% | Population Tubulin-Different-Phenotype (%) [3]: 11% and 18.81% | Total Cell Count [3]: 138 and 235 | Population Apoptotic (%) [4]: 14.81% and 20.59% | Population Fragmented Nuclei (%) [4]: 8.02% and 1.27% | Population Healthy Nuclei (%) [4]: 77.54% and 84.39% | Population Hoechst High Intensity Objects (%) [4]: 0% | Population Membrane Permeable-Phenotype (%) [4]: 3.45% and 2.5% | Population Mitochondria Different-Phenotype (%) [4]: 4.14% and 7% | Population Mitotic Cells (%) [4]: 85.19% and 79.41% | Population Normal (%) [4]: 100% | Population Pyknosed Nuclei (%) [4]: 14.44% and 14.35% | Population Tubulin-Different-Phenotype (%) [4]: 11.03% and 18.5% | Total Cell Count [4]: 187 and 237 | Population Apoptotic (%) [5]: 40% and 25% | Population Fragmented Nuclei (%) [5]: 12.18% and 3.67% | Population Healthy Nuclei (%) [5]: 84.62% and 91.43% | Population Hoechst High Intensity Objects (%) [5]: 0% | Population Membrane Permeable-Phenotype (%) [5]: 0% and 2.68% | Population Mitotic Cells (%) [5]: 60% and 75% | Population Normal (%) [5]: 100% | Population Pyknosed Nuclei (%) [5]: 3.21% and 4.9% | Population Tubulin-Different-Phenotype (%) [5]: 7.58% and 20.98% | Total Cell Count [5]: 156 and 245 | Population Apoptotic (%) [6]: 44.44% and 21.05% | Population Fragmented Nuclei (%) [6]: 8.78% and 2.61% | Population Healthy Nuclei (%) [6]: 86.83% and 89.13% | Population Hoechst High Intensity Objects (%) [6]: 0% | Population Membrane Permeable-Phenotype (%) [6]: 0.56% and 2.93% | Population Mitochondria Different-Phenotype (%) [6]: 11.24% and 1.95% | Population Mitotic Cells (%) [6]: 55.56% and 78.95% | Population Normal (%) [6]: 100% | Population Pyknosed Nuclei (%) [6]: 4.39% and 8.26% | Total Cell Count [6]: 205 and 230

CCn1c(-c2nonc2N)nc2c(C#CC(C)(C)O)ncc(OCC3CCCNC3)c21 (stereo unspecified)
Population Apoptotic (%) [1]: 9.09% and 27.03% | Population Fragmented Nuclei (%) [1]: 15.15% and 9.22% | Population Healthy Nuclei (%) [1]: 64.85% and 77.66% | Population Hoechst High Intensity Objects (%) [1]: 0% | Population Membrane Permeable-Phenotype (%) [1]: 4.67% and 1.83% | Population Mitochondria Different-Phenotype (%) [1]: 8.41% and 8.68% | Population Mitotic Cells (%) [1]: 90.91% and 72.97% | Population Normal (%) [1]: 100% | Population Pyknosed Nuclei (%) [1]: 20% and 13.12% | Population Tubulin-Different-Phenotype (%) [1]: 9.35% and 19.63% | Total Cell Count [1]: 165 and 282 | Population Apoptotic (%) [2]: 13.33% and 12.2% | Population Fragmented Nuclei (%) [2]: 17.67% and 9.62% | Population Healthy Nuclei (%) [2]: 66.43% and 74.62% | Population Hoechst High Intensity Objects (%) [2]: 0% | Population Membrane Permeable-Phenotype (%) [2]: 6.91% and 2.06% | Population Mitochondria Different-Phenotype (%) [2]: 25% and 13.4% | Population Mitotic Cells (%) [2]: 86.67% and 87.8% | Population Normal (%) [2]: 100% | Population Pyknosed Nuclei (%) [2]: 15.9% and 15.77% | Population Tubulin-Different-Phenotype (%) [2]: 35.64% and 40.21% | Total Cell Count [2]: 283 and 260 | Population Fragmented Nuclei (%) [3]: 14.1% and 7.45% | Population Healthy Nuclei (%) [3]: 73.08% and 80.78% | Population Hoechst High Intensity Objects (%) [3]: 0% | Population Membrane Permeable-Phenotype (%) [3]: 0.88% and 1.46% | Population Mitochondria Different-Phenotype (%) [3]: 5.26% and 11.65% | Population Mitotic Cells (%) [3]: 90% and 63.33% | Population Normal (%) [3]: 100% | Population Pyknosed Nuclei (%) [3]: 12.82% and 11.76% | Total Cell Count [3]: 156 and 255 | Population Apoptotic (%) [4]: 7.41% and 9.09% | Population Fragmented Nuclei (%) [4]: 24.25% and 15.79% | Population Healthy Nuclei (%) [4]: 61.04% and 77.78% | Population Hoechst High Intensity Objects (%) [4]: 0% | Population Membrane Permeable-Phenotype (%) [4]: 1.79% and 2.26% | Population Mitotic Cells (%) [4]: 92.59% and 90.91% | Population Normal (%) [4]: 100% | Population Pyknosed Nuclei (%) [4]: 14.71% and 6.43% | Population Tubulin-Different-Phenotype (%) [4]: 40.18% and 33.08% | Total Cell Count [4]: 367 and 342 | Population Apoptotic (%) [5]: 23.08% and 33.33% | Population Fragmented Nuclei (%) [5]: 5.03% and 4.44% | Population Healthy Nuclei (%) [5]: 86.79% and 87.1% | Population Hoechst High Intensity Objects (%) [5]: 0% | Population Membrane Permeable-Phenotype (%) [5]: 2.9% and 4.63% | Population Mitotic Cells (%) [5]: 76.92% and 66.67% | Population Normal (%) [5]: 100% | Population Pyknosed Nuclei (%) [5]: 8.18% and 8.47% | Total Cell Count [5]: 159 and 248 | Population Apoptotic (%) [6]: 30% and 29.41% | Population Fragmented Nuclei (%) [6]: 21.53% and 21.32% | Population Healthy Nuclei (%) [6]: 69.97% and 74.37% | Population Hoechst High Intensity Objects (%) [6]: 0% | Population Membrane Permeable-Phenotype (%) [6]: 1.21% and 0.68% | Population Mitochondria Different-Phenotype (%) [6]: 8.91% and 1.71% | Population Mitotic Cells (%) [6]: 70% and 70.59% | Population Normal (%) [6]: 100% | Population Pyknosed Nuclei (%) [6]: 8.5% and 4.31% | Population Tubulin-Different-Phenotype (%) [6]: 29.55% and 33.11% | Total Cell Count [6]: 353 and 394

NC1=NC(=O)/C(=C2\CCNC(=O)c3[nH]c4ccccc4c32)N1
Population Apoptotic (%) [1]: 5.88% and 11.11% | Population Healthy Nuclei (%) [1]: 60.61% and 85.31% | Population Hoechst High Intensity Objects (%) [1]: 0% | Population Membrane Permeable-Phenotype (%) [1]: 2% and 1.91% | Population Mitochondria Different-Phenotype (%) [1]: 8% and 7.66% | Population Mitotic Cells (%) [1]: 94.12% and 88.89% | Population Normal (%) [1]: 100% | Population Pyknosed Nuclei (%) [1]: 20.61% and 11.02% | Population Tubulin-Different-Phenotype (%) [1]: 10% and 11.48% | Total Cell Count [1]: 165 and 245 | Population Fragmented Nuclei (%) [2]: 8.29% and 5.11% | Population Healthy Nuclei (%) [2]: 63.9% and 72.73% | Population Hoechst High Intensity Objects (%) [2]: 0% | Population Membrane Permeable-Phenotype (%) [2]: 3.82% and 2.34% | Population Mitochondria Different-Phenotype (%) [2]: 7.63% and 9.38% | Population Mitotic Cells (%) [2]: 92.98% and 76.92% | Population Normal (%) [2]: 100% | Population Pyknosed Nuclei (%) [2]: 27.8% and 22.16% | Population Tubulin-Different-Phenotype (%) [2]: 9.92% and 14.06% | Total Cell Count [2]: 205 and 176 | Population Apoptotic (%) [3]: 10% and 14.71% | Population Fragmented Nuclei (%) [3]: 10% and 5.2% | Population Healthy Nuclei (%) [3]: 73.33% and 81.2% | Population Hoechst High Intensity Objects (%) [3]: 0% | Population Membrane Permeable-Phenotype (%) [3]: 6.06% and 1.48% | Population Mitochondria Different-Phenotype (%) [3]: 3.79% and 8.37% | Population Mitotic Cells (%) [3]: 90% and 85.29% | Population Normal (%) [3]: 100% | Population Pyknosed Nuclei (%) [3]: 16.67% and 13.6% | Population Tubulin-Different-Phenotype (%) [3]: 12.12% and 11.33% | Total Cell Count [3]: 180 and 250 | Population Apoptotic (%) [4]: 4.92% and 12.82% | Population Fragmented Nuclei (%) [4]: 6.84% and 5.46% | Population Healthy Nuclei (%) [4]: 67.09% and 73.22% | Population Hoechst High Intensity Objects (%) [4]: 0% | Population Membrane Permeable-Phenotype (%) [4]: 5.1% and 0% | Population Mitochondria Different-Phenotype (%) [4]: 3.82% and 5.97% | Population Mitotic Cells (%) [4]: 95.08% and 87.18% | Population Normal (%) [4]: 100% | Population Pyknosed Nuclei (%) [4]: 26.07% and 21.31% | Population Tubulin-Different-Phenotype (%) [4]: 12.1% and 15.67% | Total Cell Count [4]: 234 and 183 | Population Fragmented Nuclei (%) [5]: 13% and 5% | Population Healthy Nuclei (%) [5]: 83% and 91.25% | Population Hoechst High Intensity Objects (%) [5]: 0% | Population Membrane Permeable-Phenotype (%) [5]: 1.2% and 2.74% | Population Mitotic Cells (%) [5]: 87.5% and 55.56% | Population Normal (%) [5]: 100% | Population Pyknosed Nuclei (%) [5]: 4% and 3.75% | Population Tubulin-Different-Phenotype (%) [5]: 6.02% and 11.42% | Total Cell Count [5]: 200 and 240 | Population Apoptotic (%) [6]: 19.05% and 14.29% | Population Fragmented Nuclei (%) [6]: 4.95% and 6.88% | Population Healthy Nuclei (%) [6]: 87.63% and 85.71% | Population Hoechst High Intensity Objects (%) [6]: 0% | Population Membrane Permeable-Phenotype (%) [6]: 0.4% and 4.32% | Population Mitochondria Different-Phenotype (%) [6]: 11.69% and 2.47% | Population Mitotic Cells (%) [6]: 80.95% and 85.71% | Population Normal (%) [6]: 100% | Population Pyknosed Nuclei (%) [6]: 7.42% and 7.41% | Population Tubulin-Different-Phenotype (%) [6]: 6.45% and 14.2% | Total Cell Count [6]: 283 and 189
